Measured values from ChEMBL document CHEMBL1123566, “Synthesis and cardiac electrophysiological activity of 2- and 3-[(substituted phenyl)alkyl]quinuclidines. Structure-activity relationships” (1987).
“And” between values parts separate entries of the source, which are not always exact repeats. Equal entries are not always repeated.

Assays:
Canis familiaris [1] = organism: Canis familiaris; assay: (§1) In vitro electrophysiological evaluation in canine cardiac occurred is 100 uM.; format: functional; conditions: Canis lupus familiaris; Heart
Canis familiaris [2] = organism: Canis familiaris; assay: In vitro electrophysiological evaluation in canine cardiac ventricular muscle reported as % change for conduction time(CT) at 0.1-100 uM concentration range; Minimal (<10% decrease or increase inCT).; format: functional, Canis lupus familiaris, Muscle tissue
In short: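 Canine right ventricular/papillary muscle strips in oxygenated Tyrode's, extracellular extra-stimulus conduction-interval method. FRP and CT are read from conduction-interval curves before and during rising concentrations. Compound is a 10 mM aqueous stock diluted into Tyrode's. Each strip is used once as its own control. Readouts are percent change from control at 10 μM, plus the maximum change with its concentration.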

Canis familiaris [3] = organism: Canis familiaris; assay: In vitro electrophysiological activity in canine cardiac occurred is 100 uM.; format: functional, Canis lupus familiaris, Heart
Canis familiaris [4] = organism: Canis familiaris; assay: In vitro electrophysiological activity in canine cardiac occurred is 1 uM.; format: functional, Canis lupus familiaris, Heart
Canis familiaris [5] = organism: Canis familiaris; assay: In vitro electrophysiological evaluation in canine cardiac Purkinje fibres reported as percent change Vmax at 10 uM at concentration range of 1-100 uM; Minimal (<10% decrease or increase in Vmax).; format: functional, organism-based; conditions: Canis lupus familiaris, Purkinje fiber
In short: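 Canine cardiac Purkinje fibers, intracellular recording, paced at a basic cycle length of 1 s. APD95 and Vmax are recorded together across cumulative concentrations. Compound is a 10 mM aqueous stock diluted into Tyrode's solution. Each fiber is used once as its own control. Readouts are percent change from control at 10 μM, and the maximum change with the concentration where it occurred.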

Canis familiaris [6] = organism: Canis familiaris; assay: In vitro electrophysiological evaluation in canine cardiac Purkinje fibres reported as % change for action potential duration at a concentration of 10 uM; format: functional, Canis lupus familiaris, Purkinje fiber
In short: (§2)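 Canine cardiac Purkinje fibres, intracellular microelectrode recording, paced at a basic cycle length of 1 s. APD95 and Vmax read simultaneously. Compound: 10 mM stock in deionized water, diluted into Tyrode's solution, tested over the stated concentration range. Each fibre used once as its own control. Result is % change from control, given at 10 µM or as the maximum with its concentration. M = <10% decrease or an increase in Vmax.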

Canis familiaris [7] = organism: Canis familiaris; assay: In vitro electrophysiological evaluation in canine cardiac Purkinje fibres reported as % change for action potential duration at 10 uM at 1-100 uM concentration range; format: functional, Canis lupus familiaris, Purkinje fiber; in short: as §2
Canis familiaris [8] = organism: Canis familiaris; assay: In vitro electrophysiological evaluation in canine cardiac ventricular muscle reported as maximum % change for conduction time(CT) at 0.1-100 uM concentration range; Minimal (<10% decrease or increase inCT).; format: functional, Canis lupus familiaris, Muscle tissue
Canis familiaris [9] = organism: Canis familiaris; assay: as §1; format: functional, organism-based; conditions: Canis lupus familiaris; Heart
Canis familiaris [10] = organism: Canis familiaris; assay: In vitro electrophysiological evaluation in canine cardiac ventricular muscle reported as % change for conduction time(CT) at 10 uM at 0.1-10 uM concentration range; Minimal (<10% decrease or increase in CT).; format: functional, Canis lupus familiaris, Muscle tissue
Canis familiaris [11] = organism: Canis familiaris; assay: In vitro electrophysiological activity in canine cardiac occurred is 10 uM.; format: functional, Canis lupus familiaris, Heart
Canis familiaris [12] = assay: Conduction time was determined by intraduodenal administration of 30 mg/kg (high dose) of compound in anesthetized dogs. Value was reported for experiment 1; format: functional, Canis lupus familiaris
In short: (§3)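 Anesthetized dogs; compound given intraduodenally, generally as two doses, the second a cumulative (high) dose. LV functional refractory period and conduction time measured 15, 30 and 45 min after dosing; heart rate and blood pressure measured during nonpacing intervals. Values are % change from control, given per individual animal. Active if FRP or CT prolonged by ≥12%.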

Canis familiaris [13] = organism: Canis familiaris; assay: In vitro electrophysiological evaluation in canine cardiac Purkinje fibres reported as maximum percent change Vmax concentration range of 0.1-100 uM; conduction block; format: functional; conditions: Canis lupus familiaris; Purkinje fiber; in short: as §2
Canis familiaris [14] = assay: Heart rate was determined by intraduodenal administration of two dosages of 3 mg/kg of compound in anesthetized dogs. Value was reported for experiment 2; format: functional, Canis lupus familiaris; in short: as §3
Canis familiaris [15] = assay: Heart rate was determined by intraduodenal administration of two dosages of 30 mg/kg of compound in anesthetized dogs. Value was reported for experiment 1; format: functional, Canis lupus familiaris; in short: as §3
Canis familiaris [16] = assay: Heart rate was determined by intraduodenal administration of two dosages of 10 mg/kg of compound in anesthetized dogs. Value was reported for experiment 2; format: functional, Canis lupus familiaris; in short: as §3
Canis familiaris [17] = assay: Left ventricular refractory period was determined by intraduodenal administration of 30 mg/kg (high dose) of compound in anesthetized dogs. Value was reported for experiment 1; format: functional, Canis lupus familiaris, Cardiac ventricle
In short: (§4)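 Anesthetized dogs received two intraduodenal doses, the second cumulative (low dose/high dose). Left ventricular FRP and CT were measured 15, 30 and 45 min after dosing. Heart rate and mean blood pressure were taken during nonpacing intervals. Values are percent change from control. The vehicle was 5% dextrose in water/tragacanth. Activity was defined as ≥12% prolongation of FRP or CT.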

Canis familiaris [18] = assay: Left ventricular refractory period was determined by intraduodenal administration of 3 mg/kg (low dose) of compound in anesthetized dogs. Value was reported for experiment 2; format: functional, Canis lupus familiaris, Cardiac ventricle; in short: as §4
Canis familiaris [19] = assay: Mean arterial blood pressure was determined by intraduodenal administration of two dosages of 10 mg/kg of compound in anesthetized dogs. Value was reported for experiment 2; format: functional, Canis lupus familiaris; in short: as §4
Canis familiaris [20] = assay: Conduction time was determined by intraduodenal administration of 10 mg/kg (high dose) of compound in anesthetized dogs. Value was reported for experiment 2; format: functional, Canis lupus familiaris; in short: as §3
Canis familiaris [21] = organism: Canis familiaris; assay: In vitro electrophysiological evaluation in canine cardiac ventricular muscle reported as % change for the functional refractory period (FRP) at 10 uM at concentration range of 0.1-10 uM; design: species or system Canis lupus familiaris, Muscle tissue
In short: (§5)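 Canine right ventricle and papillary muscle strips in oxygenated Tyrode's solution, fitted with stimulating and recording electrodes. The extra-stimulus conduction-interval method was adapted for in vitro use. FRP and CT were read from a conduction-interval curve before and after various compound concentrations, and expressed as percent change from control. Compounds were taken from 10 mM deionized-water stock into Tyrode's. Each strip was used once as its own control.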

Canis familiaris [22] = assay: Left ventricular refractory period was determined by intraduodenal administration of 10 mg/kg (high dose) of compound in anesthetized dogs. Value was reported for experiment 2; format: functional, Canis lupus familiaris, Cardiac ventricle; in short: as §4
Canis familiaris [23] = organism: Canis familiaris; assay: In vitro electrophysiological evaluation in canine cardiac Purkinje fibres reported as percent change Vmax at 10 uM at concentration range of 0.1-100 uM.; format: functional, organism-based; conditions: Canis lupus familiaris, Purkinje fiber; in short: as §2
Canis familiaris [24] = assay: Conduction time was determined by intraduodenal administration of 10 mg/kg (low dose) of compound in anesthetized dogs. Value was reported for experiment 1; format: functional, Canis lupus familiaris; in short: as §3
Canis familiaris [25] = organism: Canis familiaris; assay: In vitro electrophysiological evaluation in canine cardiac Purkinje fibres reported as percent change Vmax at 10 uM at concentration range of 0.1-10 uM; Minimal (<10% decrease or increase in Vmax).; format: functional; conditions: Canis lupus familiaris, Purkinje fiber; in short: as §2
Canis familiaris [26] = organism: Canis familiaris; assay: In vitro electrophysiological evaluation in canine cardiac ventricular muscle reported as maximum % change for functional refractory period (FRP) at 0.1-10 uM concentration range; concentration at which it occurred is 10 uM.; design: species or system Canis lupus familiaris, Muscle tissue; in short: as §5
Canis familiaris [27] = assay: Left ventricular refractory period was determined by intraduodenal administration of 10 mg/kg (low dose) of compound in anesthetized dogs. Value was reported for experiment 1; format: functional, Canis lupus familiaris, Cardiac ventricle; in short: as §4
Canis familiaris [28] = organism: Canis familiaris; assay: In vitro electrophysiological evaluation in canine cardiac ventricular muscle reported as maximum % change for conduction time(CT) at 0.1-10 uM concentration range; Minimal (<10% decrease or increase in CT).; format: functional, Canis lupus familiaris, Muscle tissue; in short: as §5
Canis familiaris [29] = assay: Mean arterial blood pressure was determined by intraduodenal administration of two dosages of 3 mg/kg of compound in anesthetized dogs. Value was reported for experiment 2; format: functional, Canis lupus familiaris
Canis familiaris [30] = organism: Canis familiaris; assay: In vitro electrophysiological evaluation in canine cardiac Purkinje fibres reported as percent change Vmax at 10 uM at concentration range of 0.1-100 uM; Minimal (<10% decrease or increase in Vmax).; format: functional, organism-based; conditions: Canis lupus familiaris, Purkinje fiber; in short: as §2
Canis familiaris [31] = organism: Canis familiaris; assay: In vitro electrophysiological evaluation in canine cardiac Purkinje fibres reported as maximum percent change Vmax concentration range of 0.1-10 uM; Minimal (<10% decrease or increase in Vmax).; format: functional; conditions: Canis lupus familiaris; Purkinje fiber; in short: as §2
Canis familiaris [32] = assay: Mean arterial blood pressure was determined by intraduodenal administration of two dosages of 30 mg/kg of compound in anesthetized dogs. Value was reported for experiment 1; format: functional, Canis lupus familiaris; in short: as §4
Canis familiaris [33] = assay: Heart rate was determined by intraduodenal administration of two dosages of 10 mg/kg of compound in anesthetized dogs. Value was reported for experiment 1; format: functional, Canis lupus familiaris; in short: as §3
Canis familiaris [34] = assay: Mean arterial blood pressure was determined by intraduodenal administration of two dosages of 10 mg/kg of compound in anesthetized dogs. Value was reported for experiment 1; format: functional, Canis lupus familiaris; in short: as §4
Canis familiaris [35] = assay: Conduction time was determined by intraduodenal administration of 3 mg/kg (low dose) of compound in anesthetized dogs. Value was reported for experiment 2; format: functional, Canis lupus familiaris; in short: as §3

CCN(CC)CCNC(=O)c1ccc(N)cc1.Cl [PROCAINAMIDE HYDROCHLORIDE]
Vmax (Canis familiaris [1]): -14% and -10% (2×) | CT (Canis familiaris [2]): <10% | APD95 (Canis familiaris [3]): -8% and 3% | APD95 (Canis familiaris [4]): -7% | Vmax (Canis familiaris [5]): < 10% | APD95 (Canis familiaris [6]): -4% | APD95 (Canis familiaris [7]): -1% and 0% | CT (Canis familiaris [8]): <10%

Cl.O=C1C2CCN(CC2)C1CCCc1ccc(Cl)cc1 (configuration not stated)
Vmax (Canis familiaris [9]): -12% | CT (Canis familiaris [10]): <10% | APD95 (Canis familiaris [11]): 6% | CT (Canis familiaris [12]): 2% | Vmax (Canis familiaris [13]): < 10% | HR (Canis familiaris [14]): -2% | HR (Canis familiaris [15]): -31% | HR (Canis familiaris [16]): -14% | LV FRP (Canis familiaris [17]): 19% | LV FRP (Canis familiaris [18]): 5% | Mean blood pressure (Canis familiaris [19]): 24% | CT (Canis familiaris [20]): 13% | FRP (Canis familiaris [21]): 39% and 23% | APD95 (Canis familiaris [3]): -11% and -18% | LV FRP (Canis familiaris [22]): 9% | Vmax (Canis familiaris [23]): -41% | CT (Canis familiaris [24]): 0% | Vmax (Canis familiaris [25]): < 10% | FRP (Canis familiaris [26]): 39% and 23% | LV FRP (Canis familiaris [27]): 15% | CT (Canis familiaris [28]): <10% | Mean blood pressure (Canis familiaris [29]): 20% | Vmax (Canis familiaris [30]): < 10% | Vmax (Canis familiaris [31]): < 10% | Mean blood pressure (Canis familiaris [32]): 5% | HR (Canis familiaris [33]): -17% | Mean blood pressure (Canis familiaris [34]): -4% | APD95 (Canis familiaris [6]): 6% | CT (Canis familiaris [35]): 3%
